≈ marks a conversion by molar mass, not a printed value.
How the values were obtained:
PC-12 = assay: Cytotoxic activity against human lung cancer PC-12 cell line
[1] = Solubility in water using UV assay; format: physicochemical
[2] = Solubility of compound in JP2 at pH 6.8 using UV assay; format: physicochemical; conditions: JP2, pH 6.8
P388 = assay: Cytotoxic activity against mouse leukemia P388 cell line; format: functional
In short: (§1)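 Growth inhibition (IC50) of mouse leukemia P388 and human lung cancer PC-6 and PC-12 cells after 72 h continuous exposure to compound; IC50 taken as the concentration giving 50% growth inhibition.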

[3] = Solubility of compound in JP1 at pH 1.2 using UV assay; format: physicochemical; conditions: JP1, pH 1.2
PC-6 = assay: Cytotoxic activity against human lung cancer PC-6 cell line; format: functional
In short: as §1

Mus musculus [4] = assay: Maximum rate of body weight loss was determined in mice inoculated with B16 melanoma BL6 cells sc at a dose 8 mg/kg by peroral administration; format: functional; conditions: route oral
In short: (§2)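 On day 0, B16 melanoma BL6 cells (cultured line) were implanted subcutaneously into C57BL/6 mice, six per group. A single iv or oral dose was given on day 4, and body weight was followed. BWLmax (%) is the maximum rate of body weight loss; a value below 0 means no loss.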

Mus musculus [5] = assay: Mortality was determined in mice inoculated with B16 melanoma BL6 cells sc at a dose 12 mg/kg by peroral administration; 0/6; format: functional; conditions: route oral
Mus musculus [6] = assay: Mean tumor weight was determined in mice inoculated with B16 melanoma BL6 cells sc at a dose 18 mg/kg po [IR (%) = (1-TWt/TWc)*100]; format: functional
In short: (§3)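 C57BL/6 mice (six per group) received subcutaneous B16 melanoma BL6 cells on day 0 and a single iv or oral dose on day 4. Tumors were excised and weighed on day 15. Inhibition rate IR (%) = (1 − mean treated tumor weight/mean control tumor weight) × 100.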

Mus musculus [7] = assay: Mortality was determined in mice inoculated with B16 melanoma BL6 cells sc at a dose 18 mg/kg by peroral administration; 2/6; format: functional; conditions: route oral
Mus musculus [8] = assay: Maximum rate of body weight loss was determined in mice inoculated with B16 melanoma BL6 cells sc at a dose 18 mg/kg by peroral administration; format: functional; conditions: route oral
In short: as §2

Mus musculus [9] = assay: Mortality rate in mice inoculated with B16 melanoma BL6 cells sc at a dose 12 mg/kg by intravenous administration; 0/6; format: functional
Mus musculus [10] = assay: Maximum rate of body weight loss was determined in mice inoculated with B16 melanoma BL6 cells sc at a dose 12 mg/kg by intravenous administration; format: functional
In short: as §2

Mus musculus [11] = assay: Mortality rate in mice inoculated with B16 melanoma BL6 cells sc at a dose 18 mg/kg by intravenous administration; 0/6; format: functional
Mus musculus [12] = assay: Mean tumor weight was determined in mice inoculated with B16 melanoma BL6 cells sc at a dose 12 mg/kg po [IR (%) = (1-TWt/TWc)*100]; format: functional
In short: as §3

Mus musculus [13] = assay: Maximum rate of body weight loss was determined in mice inoculated with B16 melanoma BL6 cells sc at a dose 12 mg/kg by peroral administration; format: functional; conditions: route oral
In short: as §2

Mus musculus [14] = assay: Mortality rate in mice inoculated with B16 melanoma BL6 cells sc at a dose 8 mg/kg by peroral administration; 0/6; format: functional; conditions: route oral
Mus musculus [15] = assay: Mean tumor weight was determined in mice inoculated with B16 melanoma BL6 cells sc at a dose 12 mg/kg iv [IR (%) = (1-TWt/TWc)*100]; format: functional
In short: as §3

Mus musculus [16] = assay: Mean tumor weight was determined in mice inoculated with B16 melanoma BL6 cells sc at a dose 8 mg/kg po [IR (%) = (1-TWt/TWc)*100]; format: functional
In short: as §3

Mus musculus [17] = assay: Maximum rate of body weight loss was determined in mice inoculated with B16 melanoma BL6 cells sc at a dose 8 mg/kg by intravenous administration; format: functional
In short: as §2

Mus musculus [18] = assay: Maximum rate of body weight loss was determined in mice inoculated with B16 melanoma BL6 cells sc at a dose 27 mg/kg by peroral administration; format: functional; conditions: route oral
In short: as §2

Mus musculus [19] = assay: Mortality was determined in mice inoculated with B16 melanoma BL6 cells sc at a dose 5.3 mg/kg by intravenous administration; 0/6; format: functional
Mus musculus [20] = assay: Mortality was determined in mice inoculated with B16 melanoma BL6 cells sc at a dose 8 mg/kg by intravenous administration; 0/6; format: functional
Mus musculus [21] = assay: Mortality was determined in mice inoculated with B16 melanoma BL6 cells sc at a dose 27 mg/kg by peroral administration; 0/6; format: functional; conditions: route oral
Mus musculus [22] = assay: Mean tumor weight was determined in mice inoculated with B16 melanoma BL6 cells sc at a dose 5.3 mg/kg iv [IR (%) = (1-TWt/TWc)*100]; format: functional
In short: as §3

Mus musculus [23] = assay: Mortality was determined in mice inoculated with B16 melanoma BL6 cells sc at a dose 12 mg/kg by intravenous administration; 0/6; format: functional
Mus musculus [24] = assay: Mortality was determined in mice inoculated with B16 melanoma BL6 cells sc at a dose 8 mg/kg by peroral administration; 0/6; format: functional; conditions: route oral
Mus musculus [25] = assay: Mean tumor weight was determined in mice inoculated with B16 melanoma BL6 cells sc at a dose 27 mg/kg po [IR (%) = (1-TWt/TWc)*100]; format: functional
In short: as §3

Mus musculus [26] = assay: Mean tumor weight was determined in mice inoculated with B16 melanoma BL6 cells sc at a dose 18 mg/kg iv [IR (%) = (1-TWt/TWc)*100]; format: functional
In short: as §3

Mus musculus [27] = assay: Mortality was determined in mice inoculated with B16 melanoma BL6 cells sc at a dose 18 mg/kg by intravenous administration; 0/6; format: functional
Mus musculus [28] = assay: Mean tumor weight was determined in mice inoculated with B16 melanoma BL6 cells sc at a dose 8 mg/kg iv [IR (%) = (1-TWt/TWc)*100]; format: functional
In short: as §3

Mus musculus [29] = assay: Mortality was determined in mice inoculated with B16 melanoma BL6 cells sc at a dose 18 mg/kg by peroral administration; 0/6; format: functional; conditions: route oral
Mus musculus [30] = assay: Maximum rate of body weight loss was determined in mice inoculated with B16 melanoma BL6 cells sc at a dose 5.3 mg/kg by intravenous administration; format: functional
In short: as §2

Mus musculus [31] = assay: Maximum rate of body weight loss was determined in mice inoculated with B16 melanoma BL6 cells sc at a dose 18 mg/kg by intravenous administration; format: functional
In short: as §2

Mus musculus [32] = assay: Maximum rate of body weight loss was determined in mice inoculated with B16 melanoma BL6 cells sc at a dose 600 mg/kg by peroral administration; format: functional; conditions: route oral
In short: as §2

Mus musculus [33] = assay: Mortality was determined in mice inoculated with B16 melanoma BL6 cells sc at a dose 100 mg/kg by intravenous administration; 0/6; format: functional
Mus musculus [34] = assay: Mortality was determined in mice inoculated with B16 melanoma BL6 cells sc at a dose 600 mg/kg by peroral administration; 0/6; format: functional; conditions: route oral
Mus musculus [35] = assay: Maximum rate of body weight loss was determined in mice inoculated with B16 melanoma BL6 cells sc at a dose 100 mg/kg by intravenous administration; format: functional
In short: as §2

Mus musculus [36] = assay: Mean tumor weight was determined in mice inoculated with B16 melanoma BL6 cells sc at a dose 100 mg/kg iv [IR (%) = (1-TWt/TWc)*100]; format: functional
In short: as §3

Mus musculus [37] = assay: Mean tumor weight was determined in mice inoculated with B16 melanoma BL6 cells sc at a dose 600 mg/kg po [IR (%) = (1-TWt/TWc)*100]; format: functional
In short: as §3

Row | Compound | GI50 (PC-12) [ng/mL] | solubility [1] [µg/mL] | solubility [2] [µg/mL] | GI50 (P388) [ng/mL] | solubility [3] [µg/mL] | GI50 (PC-6) [ng/mL] | BWLmax (Mus musculus [4]) [%] | Mortality (Mus musculus [5]) | IR (Mus musculus [6]) [%] | BWLmax (Mus musculus [8]) [%] | BWLmax (Mus musculus [10]) [%] | IR (Mus musculus [12]) [%] | BWLmax (Mus musculus [13]) [%] | IR (Mus musculus [15]) [%] | IR (Mus musculus [16]) [%] | also measured
1 | CC(=O)O[C@@]12CO[C@@H]1CC[C@@]1(C)[C@@H]3O[C@H](CN4CCOCC4)O[C@@H]3C3=C(C)[C@@H](OC(=O)[C@](C)(O)[C@@H](NC(=O)OC(C)(C)C)c4ccccc4)C[C@@](O)([C@@H](OC(=O)c4ccccc4)[C@@H]12)C3(C)C | 0.07 (≈ 7.62e-05 µM) | < 4 | < 4 | 0.02 (≈ 2.18e-05 µM) | 350 (≈ 381 µM) | 0.47 (≈ 0.000511 µM) |  |  |  |  |  |  |  |  |  | 
2 | CC(=O)O[C@@]12CO[C@@H]1CC[C@@]1(C)[C@@H]3O[C@H](CN4CCOCC4)O[C@@H]3C3=C(C)[C@@H](OC(=O)[C@](C)(O)[C@@H](NC(=O)OC(C)(C)C)c4ccccn4)C[C@@](O)([C@@H](OC(=O)c4ccccc4)[C@@H]12)C3(C)C | 0.06 (≈ 6.52e-05 µM) | 6 (≈ 6.52 µM) | 5 (≈ 5.43 µM) | 0.12 (≈ 0.00013 µM) | 1800 (≈ 1960 µM) | 0.11 (≈ 0.00012 µM) | <0 | 0 | 98 | 18.1 | 13.5 | 92.2 | <0 | 96.4 | 42.2 | Mortality (Mus musculus [7]): 2; Mortality (Mus musculus [9]): 0; Mortality (Mus musculus [11]): 0; Mortality (Mus musculus [14]): 0
3 | CC(=O)O[C@@]12CO[C@@H]1CC[C@@]1(C)[C@@H]3O[C@H](CN4CCOCC4)O[C@@H]3C3=C(C)[C@@H](OC(=O)[C@H](O)[C@@H](NC(=O)OC(C)(C)C)c4ccccn4)C[C@@](O)([C@@H](OC(=O)c4ccccc4)[C@@H]12)C3(C)C | 0.21 (≈ 0.000232 µM) | 14 (≈ 15.5 µM) | 11 (≈ 12.1 µM) | 0.18 (≈ 0.000199 µM) | 1700 (≈ 1880 µM) | 0.39 (≈ 0.00043 µM) | <0 | 0 | 93.3 | 0.3 | <0 | 84.9 | <0 | 94.4 | 27.2 | BWLmax (Mus musculus [17]): <0%; BWLmax (Mus musculus [18]): 4.5%; Mortality (Mus musculus [19]): 0; Mortality (Mus musculus [20]): 0; Mortality (Mus musculus [21]): 0; IR (Mus musculus [22]): 62.4%; Mortality (Mus musculus [23]): 0; Mortality (Mus musculus [24]): 0; IR (Mus musculus [25]): 97.3%; IR (Mus musculus [26]): 95.6%; Mortality (Mus musculus [27]): 0; IR (Mus musculus [28]): 87.2%; Mortality (Mus musculus [29]): 0; BWLmax (Mus musculus [30]): <0%; BWLmax (Mus musculus [31]): 3.7%
4 | CC(=O)O[C@@]12CO[C@@H]1C[C@H](O)[C@@]1(C)C(=O)[C@H](O)C3=C(C)[C@@H](OC(=O)[C@H](O)[C@@H](NC(=O)OC(C)(C)C)c4ccccc4)C[C@@](O)([C@@H](OC(=O)c4ccccc4)[C@H]21)C3(C)C.O.O.O [DOCETAXEL] | 14.9 | < 4 | < 4 | 0.78 | < 4 | 0.41 |  |  |  |  |  |  |  |  |  | BWLmax (Mus musculus [32]): <0%; Mortality (Mus musculus [33]): 0; Mortality (Mus musculus [34]): 0; BWLmax (Mus musculus [35]): <0%; IR (Mus musculus [36]): 95.1%; IR (Mus musculus [37]): 6.2%

From ChEMBL document CHEMBL1136257, “New highly active taxoids from 9beta-dihydrobaccatin-9,10-acetals. Part 3” (Bioorg Med Chem Lett, 2003)
